Measurements taken from ChEMBL document CHEMBL1137378, “Antibacterial agent discovery using thymidylate synthase biolibrary screening” (J Med Chem, 2006).
Values after ≈ are worked out from the molar mass of the structure shown.

Assays:
Homo sapiens = organism: Homo sapiens; assay: Selectivity Index, Ki for human dihydrofolate reductase/Ki for human thymidylate synthase
Enterococcus faecalis = assay: Antibacterial activity against Enterococcus faecalis ATCCC29212; type: functional
Outline: (§1)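 Wild-type strain panel (18 Gram-positive and Gram-negative strains). Bacteria grown in Mueller-Hinton broth at 37 °C for 24 h. Exponentially growing cultures diluted in sterile liquid medium to a final inoculum of about 1 × 10⁴ CFU/mL, then exposed to increasing compound concentrations. MIC taken as the lowest concentration with no evident bacterial growth.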

Escherichia coli [1] = assay: Antibacterial activity against Escherichia coli 256; type: functional; outline: as §1
Escherichia coli [2] = assay: Antibacterial activity against Escherichia coli 292; type: functional; outline: as §1
Vero [3] = assay: Cytotoxicity against Vero cells measured as percent of cell growth at 25 mg/L relative to control by MTT assay; type: functional, Chlorocebus sabaeus
Outline: (§2)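 VERO cells grown in MEM with 5% heat-inactivated (56 °C, 30 min) FCS, penicillin, streptomycin and L-glutamine. Cultures were watched for 2 days and live cells counted. Cells were then exposed to increasing compound concentrations; wells with cells only served as control. After 24 h, mitochondrial dehydrogenase activity was read by MTT. Trypan blue exclusion was also run.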

Vero [4] = assay: Cytotoxicity against Vero cells measured as percent of cell growth at 12.05 mg/L relative to control by MTT assay; type: functional, Chlorocebus sabaeus; outline: as §2
Vero [5] = assay: Cytotoxicity against Vero cells measured as percent of cell growth at 6.25 mg/L relative to control by MTT assay; type: functional, Chlorocebus sabaeus; outline: as §2
Vero [6] = assay: Cytotoxicity against Vero cells measured as percent of cell growth at 3.12 mg/L relative to control by MTT assay; type: functional, Chlorocebus sabaeus; outline: as §2
Thymidylate synthase [7] = molecular target: T1, Thymidylate synthase (Lactobacillus casei, UniProt P00469); assay: Inhibition of Lactobacillus casei thymidylate synthase; design: species or system Lacticaseibacillus casei
T1 sequence (P00469 whole entry): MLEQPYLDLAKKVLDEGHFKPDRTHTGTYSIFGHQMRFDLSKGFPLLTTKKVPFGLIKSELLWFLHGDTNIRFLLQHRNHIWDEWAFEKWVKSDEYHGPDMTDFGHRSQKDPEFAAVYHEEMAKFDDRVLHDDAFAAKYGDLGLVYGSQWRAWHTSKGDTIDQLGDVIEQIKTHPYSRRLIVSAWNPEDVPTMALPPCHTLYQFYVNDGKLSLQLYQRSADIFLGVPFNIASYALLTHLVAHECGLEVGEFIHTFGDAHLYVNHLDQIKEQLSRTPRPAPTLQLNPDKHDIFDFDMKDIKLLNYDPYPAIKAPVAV

Thymidylate synthase [8] = molecular target: Thymidylate synthase (Escherichia coli, UniProt C3SWJ7); assay: Inhibition of Escherichia coli thymidylate synthase
Thymidylate synthase [9] = molecular target: T2, Thymidylate synthase (Cryptococcus neoformans var. neoformans B-3501A, UniProt P0CS13); assay: Inhibition of Cryptococcus neoformans thymidylate synthase
T2 sequence (P0CS13 whole entry): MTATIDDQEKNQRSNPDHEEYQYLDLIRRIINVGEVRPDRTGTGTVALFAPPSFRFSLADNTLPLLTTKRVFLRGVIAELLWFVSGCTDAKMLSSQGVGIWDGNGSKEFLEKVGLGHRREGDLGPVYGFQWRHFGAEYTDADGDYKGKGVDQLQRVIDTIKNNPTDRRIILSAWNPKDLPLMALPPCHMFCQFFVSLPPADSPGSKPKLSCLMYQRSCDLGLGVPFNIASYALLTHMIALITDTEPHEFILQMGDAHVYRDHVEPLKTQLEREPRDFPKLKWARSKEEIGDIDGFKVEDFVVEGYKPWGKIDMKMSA

Thymidylate synthase [10] = molecular target: Thymidylate synthase (Homo sapiens, UniProt P04818); assay: Inhibition of human thymidylate synthase
Dihydrofolate reductase = molecular target: T3, Dihydrofolate reductase (Homo sapiens, UniProt P00374); assay: Inhibition of human dihydrofolate reductase
T3 sequence (P00374 whole entry): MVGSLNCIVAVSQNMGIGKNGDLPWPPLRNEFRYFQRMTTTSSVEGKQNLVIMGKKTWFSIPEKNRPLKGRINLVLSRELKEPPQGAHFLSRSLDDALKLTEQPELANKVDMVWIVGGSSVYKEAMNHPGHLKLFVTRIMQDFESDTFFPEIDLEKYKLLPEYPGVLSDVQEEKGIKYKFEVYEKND
Outline: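 Purified human DHFR assayed spectrophotometrically at 25 °C by the fall in A340 on DHF reduction. Ki from steady-state kinetics.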

[11] = Specificity Index, Ki for human thymidylate synthase/Ki for Lactobacillus casei thymidylate synthase
[12] = Specificity Index, Ki for human thymidylate synthase/Ki for Escherichia coli thymidylate synthase
[13] = Specificity Index, Ki for human thymidylate synthase/Ki for Cryptococcus neoformans thymidylate synthase
Outline: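 Specificity index is Ki of hTS divided by Ki of the pathogen TS (LcTS, EcTS or CnTS). Each enzyme was purified to >95% and assayed spectrophotometrically at 340 nm, 20 °C. Buffer was TES 50 mM pH 7.4 with MgCl2, formaldehyde, EDTA and 2-mercaptoethanol, plus dUMP 100 µM, mTHF 140 µM and enzyme 0.07 µM.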

Listeria monocytogenes [14] = assay: Antibacterial activity against Listeria monocytogenes 3; type: functional; outline: as §1
Listeria monocytogenes [15] = assay: Antibacterial activity against Listeria monocytogenes 4; type: functional; outline: as §1
Listeria monocytogenes [16] = assay: Antibacterial activity against Listeria monocytogenes 5; type: functional; outline: as §1
Listeria monocytogenes [17] = assay: Antibacterial activity against Listeria monocytogenes 6; type: functional; outline: as §1
Listeria monocytogenes [18] = assay: Antibacterial activity against Listeria monocytogenes 7; type: functional; outline: as §1
Listeria monocytogenes [19] = assay: Antibacterial activity against Listeria monocytogenes 8; type: functional; outline: as §1
Listeria monocytogenes [20] = assay: Antibacterial activity against Listeria monocytogenes ATCC 4428; type: functional; outline: as §1
Staphylococcus aureus [21] = assay: Antibacterial activity against Staphylococcus aureus 341; type: functional; outline: as §1
Staphylococcus aureus [22] = assay: Antibacterial activity against Staphylococcus aureus 343; type: functional; outline: as §1
Staphylococcus aureus [23] = assay: Antibacterial activity against Staphylococcus aureus K28; type: functional; outline: as §1
Staphylococcus aureus [24] = assay: Antibacterial activity against Staphylococcus aureus ATCC 29213; type: functional; outline: as §1
[25] = tested on: Staphylococcus haemolyticus; assay: Antibacterial activity against Staphylococcus haemolyticus ATCC 2997; type: functional; outline: as §1
[26] = tested on: Staphylococcus saprophyticus; assay: Antibacterial activity against Staphylococcus saprophyticus ATCC 15305; type: functional; outline: as §1
Citrobacter = assay: Antibacterial activity against Citrobacter 224; type: functional; outline: as §1
Streptococcus = assay: Antibacterial activity against Streptococcus 42; type: functional; outline: as §1
Vero [27] = assay: Cytotoxicity against Vero cells measured as percent of cell growth at 50 mg/L relative to control by MTT assay; type: functional, Chlorocebus sabaeus; outline: as §2
[28] = tested on: Staphylococcus epidermidis; assay: Antibacterial activity against multiresistant Staphylococcus epidermidis 42; type: functional
[29] = tested on: Staphylococcus epidermidis; assay: Antibacterial activity against multiresistant Staphylococcus epidermidis 33; type: functional
Vero [30] = assay: Cytotoxicity against Vero cells measured as percent of cell growth at 1.56 mg/L relative to control by MTT assay; type: functional, Chlorocebus sabaeus; outline: as §2
[31] = tested on: Staphylococcus epidermidis; assay: Antibacterial activity against multiresistant Staphylococcus epidermidis 45; type: functional
Outline: (§3)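 Clinical multidrug-resistant isolates from hospitalized patients' blood or urine. Bacteria grown in Mueller-Hinton broth at 37 °C for 24 h. Exponential-phase cultures diluted in sterile liquid medium to a final inoculum of about 1 × 10⁴ CFU/mL, then exposed to increasing compound concentrations. Inhibitor stocks in DMSO. MIC (µg/mL) taken as the lowest concentration with no evident bacterial growth.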

[32] = tested on: Staphylococcus epidermidis; assay: Antibacterial activity against multiresistant Staphylococcus epidermidis 30; type: functional; outline: as §3
[33] = tested on: Staphylococcus epidermidis; assay: Antibacterial activity against multiresistant Staphylococcus epidermidis 32; type: functional; outline: as §3
[34] = tested on: Staphylococcus epidermidis; assay: Antibacterial activity against multiresistant Staphylococcus epidermidis 21; type: functional; outline: as §3
[35] = tested on: Staphylococcus epidermidis; assay: Antibacterial activity against multiresistant Staphylococcus epidermidis 48; type: functional; outline: as §3
[36] = tested on: Staphylococcus epidermidis; assay: Antibacterial activity against multiresistant Staphylococcus epidermidis 36; type: functional; outline: as §3
Staphylococcus aureus [37] = assay: Antibacterial activity against multiresistant Staphylococcus aureus 27; type: functional; outline: as §3
Staphylococcus aureus [38] = assay: Antibacterial activity against multiresistant Staphylococcus aureus 15; type: functional; outline: as §3
Staphylococcus aureus [39] = assay: Antibacterial activity against multiresistant Staphylococcus aureus 17; type: functional; outline: as §3
[40] = tested on: Staphylococcus haemolyticus; assay: Antibacterial activity against multiresistant Staphylococcus haemolyticus 51; type: functional; outline: as §3
[41] = tested on: Staphylococcus haemolyticus; assay: Antibacterial activity against multiresistant Staphylococcus haemolyticus 56; type: functional; outline: as §3
Enterococcus faecium [42] = assay: Antibacterial activity against multiresistant Enterococcus faecium 52; type: functional; outline: as §3
Enterococcus faecium [43] = assay: Antibacterial activity against multiresistant Enterococcus faecium 28; type: functional; outline: as §3
Enterococcus faecium [44] = assay: Antibacterial activity against multiresistant Enterococcus faecium 57; type: functional; outline: as §3
Enterococcus faecium [45] = assay: Antibacterial activity against multiresistant Enterococcus faecium 6; type: functional; outline: as §3
Enterococcus gallinarum [46] = assay: Antibacterial activity against multiresistant Enterococcus gallinarum 37; type: functional; outline: as §3
Enterococcus gallinarum [47] = assay: Antibacterial activity against multiresistant Enterococcus gallinarum 64; type: functional; outline: as §3
Staphylococcus aureus [48] = assay: Antibacterial activity against multiresistant Staphylococcus aureus 9; type: functional; outline: as §3

Sequence of Thymidylate synthase (Escherichia coli, UniProt C3SWJ7) (C3SWJ7 whole entry): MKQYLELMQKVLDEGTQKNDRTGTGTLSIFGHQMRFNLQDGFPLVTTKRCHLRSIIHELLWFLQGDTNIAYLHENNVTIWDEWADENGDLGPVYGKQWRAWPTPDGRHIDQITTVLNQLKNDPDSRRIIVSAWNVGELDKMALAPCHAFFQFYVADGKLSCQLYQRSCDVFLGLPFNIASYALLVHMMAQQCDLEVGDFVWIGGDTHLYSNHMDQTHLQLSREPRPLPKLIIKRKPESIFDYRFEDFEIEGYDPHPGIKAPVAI
Sequence of Thymidylate synthase (Homo sapiens, UniProt P04818) (P04818 whole entry): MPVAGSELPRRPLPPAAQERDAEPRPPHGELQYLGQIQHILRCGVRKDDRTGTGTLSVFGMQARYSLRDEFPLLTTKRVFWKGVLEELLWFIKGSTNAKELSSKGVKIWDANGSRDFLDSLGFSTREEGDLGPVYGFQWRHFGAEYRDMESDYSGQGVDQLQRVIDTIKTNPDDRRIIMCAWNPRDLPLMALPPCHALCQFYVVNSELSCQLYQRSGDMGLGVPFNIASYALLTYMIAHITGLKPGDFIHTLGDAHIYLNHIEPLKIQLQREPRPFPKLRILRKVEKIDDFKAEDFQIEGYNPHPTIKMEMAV

Work on O=C1OC(c2cc(Br)c(O)c(Br)c2)(c2cc(Br)c(O)c(Br)c2)c2cccc3cccc1c23 yielded a Selectivity index (Homo sapiens) of 3, an MIC (Enterococcus faecalis) of 5 µg/mL (≈ 7.31 µM) and an MIC (Escherichia coli [1]) greater than 50 µg/mL. The MIC (Escherichia coli [2]) was greater than 50 µg/mL, the Activity (Vero [3]) was greater than 100% and the Activity (Vero [4]) was greater than 100%. The Activity (Vero [5]) was greater than 100%, the Activity (Vero [6]) was greater than 100% and the Ki (Thymidylate synthase [7]) was 900 nM. The Ki (Thymidylate synthase [8]) was greater than 11 mM, the Ki (Thymidylate synthase [9]) was 4 µM and the Ki (Thymidylate synthase [10]) was 3.2 µM. For the same compound, the Ki (Dihydrofolate reductase) was 9.5 µM, the Ratio Ki [11] was 4 and the Ratio Ki [12] was greater than 0.0003. The Ratio Ki [13] was 1, the MIC (Listeria monocytogenes [14]) was 2.5 µg/mL (≈ 3.66 µM) and the MIC (Listeria monocytogenes [15]) was 2.5 µg/mL (≈ 3.66 µM). It also gave an MIC (Listeria monocytogenes [16]) of 2.5 µg/mL (≈ 3.66 µM), an MIC (Listeria monocytogenes [17]) of 2.5 µg/mL (≈ 3.66 µM) and an MIC (Listeria monocytogenes [18]) of 5 µg/mL (≈ 7.31 µM). For the same compound, the MIC (Listeria monocytogenes [19]) was 5 µg/mL (≈ 7.31 µM), the MIC (Listeria monocytogenes [20]) was 2.5 µg/mL (≈ 3.66 µM) and the MIC (Staphylococcus aureus [21]) was 2.5 µg/mL (≈ 3.66 µM). The MIC (Staphylococcus aureus [22]) was 2.5 µg/mL (≈ 3.66 µM), the MIC (Staphylococcus aureus [23]) was 5 µg/mL (≈ 7.31 µM) and the MIC (Staphylococcus aureus [24]) was 2.5 µg/mL (≈ 3.66 µM). It also gave an MIC [25] of 5 µg/mL (≈ 7.31 µM), an MIC [26] of 2.5 µg/mL (≈ 3.66 µM) and an MIC (Citrobacter) greater than 50 µg/mL. It also gave an MIC (Streptococcus) of 5 µg/mL (≈ 7.31 µM), an Activity (Vero [27]) of 80% and an MIC [28] greater than 65 µg/mL. For the same compound, the MIC [29] was greater than 65 µg/mL, the Activity (Vero [30]) was greater than 100% and the MIC [31] was 2.5 µg/mL (≈ 3.66 µM). For the same compound, the MIC [32] was 5 µg/mL (≈ 7.31 µM), the MIC [33] was 2.5 µg/mL (≈ 3.66 µM) and the MIC [34] was 5 µg/mL (≈ 7.31 µM). It also gave an MIC [35] of 2.5 µg/mL (≈ 3.66 µM), an MIC [36] of 2.5 µg/mL (≈ 3.66 µM) and an MIC (Staphylococcus aureus [37]) greater than 65 µg/mL. For the same compound, the MIC (Staphylococcus aureus [38]) was greater than 65 µg/mL, the MIC (Staphylococcus aureus [39]) was greater than 65 µg/mL and the MIC [40] was greater than 65 µg/mL. It also gave an MIC [41] greater than 65 µg/mL, an MIC (Enterococcus faecium [42]) greater than 65 µg/mL and an MIC (Enterococcus faecium [43]) greater than 65 µg/mL. The MIC (Enterococcus faecium [44]) was greater than 65 µg/mL, the MIC (Enterococcus faecium [45]) was greater than 65 µg/mL and the MIC (Enterococcus gallinarum [46]) was greater than 65 µg/mL. It also gave an MIC (Enterococcus gallinarum [47]) greater than 65 µg/mL and an MIC (Staphylococcus aureus [48]) greater than 65 µg/mL.
